Assay results from the EternaBench riboswitch data.

Tested on: MS2 coat protein
Test: apparent Kd, MS2 coat protein; higher = weaker binding; RNA-MaP array
In short: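 For each design, the apparent Kd is the median of binding-curve fits across its clusters. Designs measured on fewer than 10 clusters were dropped. The RNAs were transcribed from sequenced DNA templates on an Illumina sequencing chip and incubated at room temperature, with or without input ligand, with fluorescently labeled MS2 coat protein at 1.5 nM to 3 μM.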

[1] = designed as: OFF switch for flavin mononucleotide, no ligand
[2] = ligand present: flavin mononucleotide, designed as: OFF switch for flavin mononucleotide
[3] = designed as: ON switch for flavin mononucleotide, no ligand
[4] = ligand present: flavin mononucleotide, designed as: ON switch for flavin mononucleotide
[5] = designed as: ON switch for tryptophan, no ligand
[6] = ligand present: tryptophan, designed as: ON switch for tryptophan
[7] = designed as: ON switch for theophylline, no ligand
[8] = ligand present: theophylline, designed as: ON switch for theophylline

Row | Sequence | apparent Kd [1] | apparent Kd [2] | other results
1 | UCGCGCUAAGGAUAUACUAUAAGCCACAUGAGGAUCACCCAUGUUAUAUACAUGUCCUCGGUAGAAGGUAGCCGGA | 48.6 nM | 50.2 nM | 
2 | UAACAUGAGGAUCACCCAUGUACGAAGAGGGAAAGAAAAGUCAAGGAUAUGCGGAUUUAACUAGCGCAGAAGGUGAUCUAAGUU |  |  | apparent Kd [3]: 230 nM; apparent Kd [4]: 114 nM
3 | UCAUUUUUCACGGCCGCCACUUCAAGGUCCUGAGGCUGGGCAACACAUGAGGAUCACCCAUGUCGAAGGACCGGGUGAAGCUACC |  |  | apparent Kd [5]: 114 nM; apparent Kd [6]: 183 nM
4 | AAUAAACGAGGAUAUACAGAUCAAGAUUAUCUAGUGAUCCUACAUGAGGAUCACCCAUGUAGAAGGCGAGAACA | 51.1 nM | 66.7 nM | 
5 | UAAUAUGGAGGAUAUAAAGUCGAAGACAUGAGGAUCACCCAUGUCCUUGGUUGAAAGAGGUUAGAAGGCCAUAGUA | 9.47 nM | 9.66 nM | 
6 | CUCUAUCAGCAAGGAUAUGGGAGGUGUCGAGUUCCAGAAGGUGCACAUGAGACAUGAGGAUCACCCAUGUUGUGUAGUCCUCGA | 10.8 nM | 26.5 nM | 
7 | ACACAUGAGGAUCACCCAUGUAGAUAUGGGCUCACUAUCACUAGAAGGACUUUGCUCUCUUGGAAGUAGGAUAUAGUACGCUGG | 163 nM | 134 nM | 
8 | AGGCGGGUAGGAUAUACCUUGUUCCUAGUAUCCAGUCGAGGACAUGAGGAUCACCCAUGUAGAAGGACCCAUUC | 30.9 nM | 36.5 nM | 
9 | AACUAACAUAGUUAACAACAUGAGGAUCACCCAUGUCGCAUGUAGGAUAUGGUAGAGGACACAACCCAGAAGGACAUAACAUAA |  |  | apparent Kd [3]: 41.9 nM; apparent Kd [4]: 22.9 nM
10 | GACUACCAGGAAGGAUAUGCCUAUAACUGAAAGACAUGAGGAUCACCCAUGUAUUGGGCGAACCUGCAGAAGGUCCGACUAGAC | 40.6 nM | 41.2 nM | 
11 | CGACGUCACGUGAGGAUAUGAUUGCUGCAAAUCAGUCAGAAGGCACAUGAGGAUCACCCAUGUCACCAAUACGA | 7.15 nM | 10.3 nM | 
12 | AUAAAACGAGUGCAGGAUAUUCCGUCGCGCACAUGAGGAUCACCCAUGUCAAUUGGGCAUCGUACGAAGAAGGGCAAAUACCAGCG |  |  | apparent Kd [3]: 116 nM; apparent Kd [4]: 76.4 nM
13 | UCCCUGCAAGGAUAUACAUGAGGAUCACCCAUGUUUACACACGAAAAUUUGGAGAUAGGUAGAAGGUGCAUUUU | 12.6 nM | 11.8 nM | 
14 | ACUCGAUUACACAACCCGACAUGAGGAUCACCCAUGUAUCCGAGAAGGGCUAAUAUAUUCAGGAAGCAGGAUAUCGAAUCAAUA |  |  | apparent Kd [3]: 87.5 nM; apparent Kd [4]: 50.5 nM
15 | AGUCAAGAGUAGAAGGGUGGAAAUUCGGUCGACACAGGAUAUACUUCAGGAGCCAGAAGACAAUAACAUGAGGAUCACCCAUGU |  |  | apparent Kd [3]: 14.1 nM; apparent Kd [4]: 9.27 nM
16 | GCACGACAUGAGGAUCACCCAUGUGAGGAUAUACUACAUCAGGAACACGCUAUGCACGGUAGAAGGCACGGGAG | 16.4 nM | 15.6 nM | 
17 | GAAGCUCGCGAUGAUACCAGCUCGACUGAUAACAUGAGGAUCACCCAUGUUGUGCGCCCUAGCCCUUGGCAGCAUGACAUAUUCG |  |  | apparent Kd [7]: 110 nM; apparent Kd [8]: 71.1 nM
18 | UUUACAUGAGGAUCACCCAUGUUCCCUUGUGACACGUUUUUCAGAAGGACAGGCAUAAUUUGGAUGUAGGAUAUGAAUUAGUGC | 24.9 nM | 21.9 nM | 
19 | CAACAUGAGGAUCACCCAUGUGGAGGUCCCGUUACCGGCGGAUAGGAUAUGGAACGCAGCGAAAACCAGAAGGAUCUAUAGGAC |  | 112 nM | 
20 | ACAGUAAAUGUGUAGGAUAUGAACUAAACCACAUGAGGAUCACCCAUGUAACGAUUGGAUGGCCUUCAGAAGGACAGGGUUAUUGC |  |  | apparent Kd [3]: 304 nM; apparent Kd [4]: 215 nM
21 | GUGCUGAAUACGUAGGAUAUAGUGUGUGCGACAUGAGGAUCACCCAUGUAAAUUGCCCAUCAGAGCUAGAAGGACGAAUCUUCGUG |  |  | apparent Kd [3]: 15.5 nM; apparent Kd [4]: 8.78 nM
22 | UCAUACAUGAGGAUCACCCAUGUUCGUGGGCGAGGACCGGUACGGCCGCCACUCGUACUAACGGUUUCUUAAACUUCCUUUCGAG |  |  | apparent Kd [5]: 25.6 nM; apparent Kd [6]: 17.2 nM
23 | GCAAAGUAAGAAGGAUAUGCGUCCGGUGAACAACAACGCGAUCGAACAUGAGGAUCACCCAUGUCGCAGAAGGUCUGAGAAUUC | 27.4 nM | 40.3 nM | 
24 | CGCCCAGUUACGGCCGCCACUUCGAUGGCAAAUGUCGAGCCUCCACAUGAGGAUCACCCAUGUCGAAGGACCGGGUACUGCUUGC |  |  | apparent Kd [5]: 31.9 nM; apparent Kd [6]: 110 nM
25 | GAUCGCAUCGUGAGGAUAUGAAAUGCCACUCAAAUACAGAAGGCACAUGAGGAUCACCCAUGUCUAGACAAGAG | 25.9 nM | 64.9 nM | 
26 | CCGGUCCACUAGGAUAUGCGGAGUGUAUAUCACGCAGAAGGAGUCACAUGAGGAUCACCCAUGUGCGUGGGUUG | 9.4 nM | 9.16 nM | 
27 | ACAUGAGGAUCACCCAUGUACCAAGAACAUUGAUGCCUCCGAGAGGAUAUUUGCGGUAUAACACUAAAGAAGGCUCUACAAGUA | 7.95 nM | 7.31 nM | 
28 | AAACCAUCAAACACAUGAGGAUCACCCAUGUCUAAAGAAAUGUAGGAUAUGUAAUACCUAGUCAAACAGAAGGACAUUCAAGAU |  |  | apparent Kd [3]: 9.39 nM; apparent Kd [4]: 8.35 nM

Row | Sequence | apparent Kd [1] | apparent Kd [2] | other results
29 | ACUAGACAUGAGGAUCACCCAUGUGAGGAUAUCUUGCUAUGCACUAUGGGCCAACGGAAGAGAAGGCACUGGGA | 45.7 nM | 93.2 nM | 
30 | CAAAUAUAGUCAGGAUAUGUUCGAAAGGGUGCACAUGAGGAUCACCCAUGUCAUAAGACACUAGCACAGAAGGGACCCGAGAGA | 149 nM | 141 nM | 
31 | AUGAGUGGCCUGACAUGAGGAUCACCCAUGUCAAAUAAUGCAAGAAGGGACCUUUAUUCAAGGUGUCAGGAUAUUGAUUAAACC |  |  | apparent Kd [3]: 15.8 nM; apparent Kd [4]: 12.9 nM
32 | ACAAGGCUUACAGGAUAUGUGCGUCAUACAAAACAUGAGGAUCACCCAUGUGCCCCAGCGUCUUCACAGAAGGGUACAAGCGUU |  |  | apparent Kd [3]: 26.6 nM; apparent Kd [4]: 12.4 nM
33 | CAUGAUAAGUUGGAUACCAGCAUAUGGAACAACAUGAGGAUCACCCAUGUCAAAUGACAUUGCCCUUGGCAGCCACCUACUGUCA |  |  | apparent Kd [7]: 20.3 nM; apparent Kd [8]: 11.1 nM
34 | CCGCCCUACCGCGAUACCAGUACGGCAGUUAACAUGAGGAUCACCCAUGUGCAAACAUAAUACCCUUGGCAGCGCCUGAAUCCAU |  |  | apparent Kd [7]: 17.7 nM; apparent Kd [8]: 17.3 nM
35 | CCGUGGCAUCAACAGGAUAUGCUAUCAAAGACAUGAGGAUCACCCAUGUGGGUAUAUUACUUCCGGCAGAAGGGUUUAAGGGUUAC |  |  | apparent Kd [3]: 36.6 nM; apparent Kd [4]: 28.9 nM
36 | UCUGCGUCAGUCAGGAUAUGUUGCCAAAUUAUGGCACAGAAGGGACAUGAGGAUCACCCAUGUAGCGUCUCCGU | 10.2 nM | 10.4 nM | 
37 | AUUGAGACCUAGAAGGCGAAAACAUGAGGAUCACCCAUGUAGAUAACACCUACAUGAGCGAAAUACGAGGAUAUAGGAAAACUC | 356 nM | 351 nM | 
38 | GGUGACCCUGUUCCACAUGAGGAUCACCCAUGUUACCACUAUUAGGAUAUGCUUACAUGUACACUGCAGAAGGAAUAGGUAAGA | 103 nM | 442 nM | 
39 | CAAGCAUGAGAGAAGGUCCCAUCUAAACAUGAGGAUCACCCAUGUGAUACGGUGCUAUUGUGAAGGAAGGAUAUCUCAGUUAAU |  |  | apparent Kd [3]: 61.7 nM; apparent Kd [4]: 16.8 nM
40 | UGUAUAGCCACUCAGGAUAUAGUUCAUCACACAUGAGGAUCACCCAUGUUACCAAUAUCAUCUGACUAGAAGGGAGAGACUUGCGU |  |  | apparent Kd [3]: 13.4 nM; apparent Kd [4]: 9.17 nM
41 | GGAAGUGUCUAGGAUAUCCUUCGAUCUAUGGCAGGAGAAGGAGAUACAUGAGGAUCACCCAUGUAGGUACGGGC | 7.1 nM | 6.75 nM | 
42 | UGGUAUGAAGGAUAUGACUAAGUUCACAUGAGGAUCACCCAUGUAACGUCCUCGACAUGUUCAGAAGGUCAGGCGA | 11.7 nM | 11.4 nM | 
43 | GGAAUGUAAGGAUAUACCCGUAAGGUAGGGAUCGCAUCGGCGUAGAAGGUACAUGAGGAUCACCCAUGUUCAGC | 7.78 nM | 7.97 nM | 
44 | UAAAUUCGAGGAUAUACGAGCCUCUUGAGCUGCCACGAAGCACAUGAGGAUCACCCAUGUAGAAGGCGACGGAU | 12.2 nM | 19.9 nM | 
45 | AACAUGGAUCAAGGAUAUGCAAAGCGCUCGAUAAACAUGAGGAUCACCCAUGUGGCAGUCACAACGCAGAAGGUGACUAUAAUA |  |  | apparent Kd [3]: 29.9 nM; apparent Kd [4]: 19.3 nM
46 | AGGAACGUAGAGAAGGGAUCAAUUCGGUACAUGAGGAUCACCCAUGUGAUGGCCAAACUUCGAAAUCAGGAUAUCUCAUAAUAC |  |  | apparent Kd [3]: 18.4 nM; apparent Kd [4]: 14.2 nM
47 | UAAGCACAUGAGGAUCACCCAUGUGAGGAUAUGAGUGUCGGUCGAGAAGAGCGUCCAAUCAGAAGGCACAGGAU | 12.9 nM | 11.6 nM | 
48 | CCAAGAGUACUAGGAUAUUCCGGCCACGCACAUGAGGAUCACCCAUGUGAGACUCUCAGACGGUCGAAGAAGGAGUUGCAGGCU | 34.8 nM | 30.9 nM | 
49 | CUAGGUCAGCUAGGAUAUACUUCUUGCAUGGAUGUAGAAGGAGCGAUAAGAUCUACAUGAGGAUCACCCAUGUUACUUAGGGUG | 290 nM | 131 nM | 
50 | ACUCGGCAUCAUGAUACCAGAGAGCCCGAGAUGCCUUAACACAUGAGGAUCACCCAUGUACUCCCUUGGCAGCAUCAUGCACUAU |  |  | apparent Kd (designed as: OFF switch for theophylline, no ligand): 19.4 nM; apparent Kd (ligand present: theophylline, designed as: OFF switch for theophylline): 24.4 nM
51 | AAAAGACAUGAGGAUCACCCAUGUAGAGAUACCAGAUGCAUGGACAUCCCUUGGCAGCUCGUCACUUUCUAUAUUUUCCAGACGC |  |  | apparent Kd [7]: 46.9 nM; apparent Kd [8]: 21.9 nM
52 | GCCAGUGUCUAGGAUAUCACGCCGCGUUGCAGGUGAGAAGGAGACACAUGAGGAUCACCCAUGUGUCCGAUAGG | 7.12 nM | 9.49 nM | 
53 | UCGUCGCUUCAGAAGGACAGACAAUCGUGCACUGUAGGAUAUGAGACGCGACAUGAGGAUCACCCAUGUGAACGGUUCGUAUAA | 25.1 nM | 53 nM | 
54 | CGACUGAAUAGGCAGUACACAUGAGGAUCACCCAUGUUAGCAAGAAGGCAAGAGCCAGCGGAGCUUGAGGAUAUUGAAGAUCUC |  |  | apparent Kd [3]: 27.2 nM; apparent Kd [4]: 27.4 nM
55 | AACGAAUGAGGAUAUACAUGAGGAUCACCCAUGUGAAAGGGAGGUUGAAGAUUUGACAGUAGAAGGCAUAUGAC | 94.2 nM | 80 nM | 
